Data as given in ChEMBL document CHEMBL1287769, “Investigating the activity of 2-substituted alkyl-6-(2,5-dioxopyrrolidin-1-yl)hexanoates as skin penetration enhancers” (Bioorg Med Chem, 2010).

How the values were obtained:
[1] = Lipophilicity, log K of the compound in methanol-water mixture by HPLC; format: physicochemical
Method in brief: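 Isocratic RP-HPLC on end-capped C18 column, methanol as organic modifier in mobile phase at various amounts, 25 °C, detection 204 nm. Dead time from KI in methanol. Capacity factor k = (tR − tD)/tD; log k used as lipophilicity index.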

[2] = Potentiation of theophylline transdermal permeation in pig ear skin after 24 hrs by Franz diffusion cells method relative to untreated control; format: functional, Sus scrofa
Method in brief: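 Thawed full-thickness porcine ear skin, epidermis up, in vertical Franz cell (0.635 cm2 donor area). Receptor: PBS pH 7.4, 37 °C, stirred; skin equilibrated 0.5 h. Donor: enhancer 20 mg in PG 0.5 mL plus theophylline 5 mg in water 0.5 mL, sonicated; controls without enhancer. Receptor sampled at 1, 2, 4, 8, 12, 24 h, theophylline by HPLC at 280 nm. Steady-state flux from linear region; ER = flux with/without enhancer; ≥3 determinations, ≥2 animals.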

[3] = test system: SK-N-MC; experiment: Antiproliferative activity against human SK-N-MC cells after 72 hrs by MTT assay; format: cell-based
Method in brief: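 SK-N-MC cells (ATCC) grown in MEM with 10% FBS, pyruvate, non-essential amino acids, glutamine, antibiotics, fungizone at 37 °C, 5% CO2. Seeded 1.5 × 10^4 cells/well in medium with human diferric transferrin 1.25 µM ([Fe] = 2.5 µM), compounds 0–25 µM, 72 h. MTT added for 2 h, solubilized in SDS/isobutanol/HCl, read at 570 nm. IC50 = concentration reducing absorbance to 50% of untreated control; mean ± SD, n = 3.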

| Compound | log K [1] | fold change (FC) [2] | IC50 [3] [µM] |
| --- | --- | --- | --- |
| CCCCCCCCCCOC(=O)C(CCCCN1C(=O)CCC1=O)N1CCOCC1 (stereo unspecified) | 0.5834 | 1.71 | > 6.25 |
| CCCCCCOC(=O)C(CCCCN1C(=O)CCC1=O)N1CCCCC1=O (stereo unspecified) | -0.2356 | 2.33 | > 6.25 |
| CCCCCCCCCCCOC(=O)C(CCCCN1C(=O)CCC1=O)N1CCOCC1 (stereo unspecified) | 0.7588 | 1.61 | > 6.25 |
| CCCCCCCCCCCOC(=O)C(CCCCN1C(=O)CCC1=O)N1CCCCC1=O (stereo unspecified) | 0.5894 | 2.36 | > 6.25 |
| CCCCCCCCCCCCOC(=O)C(CCCCN1C(=O)CCC1=O)N1CCCCC1=O (stereo unspecified) | 0.7413 | 1.75 | > 6.25 |
| CCCCCCCCOC(=O)C(CCCCN1C(=O)CCC1=O)N1CCOCC1 (stereo unspecified) | 0.2613 | 1.8 | > 6.25 |
| CCCCCCCOC(=O)C(CCCCN1C(=O)CCC1=O)N1CCCCC1=O (stereo unspecified) | -0.0685 | 2.17 | > 6.25 |
| CCCCCCCCOC(=O)C(CCCCN1C(=O)CCC1=O)N1CCCCC1=O (stereo unspecified) | 0.0973 | 1.88 | > 6.25 |
| CC(=O)N(O)CCCCCNC(=O)CCC(=O)N(O)CCCCCNC(=O)CCC(=O)N(O)CCCCCN [DEFEROXAMINE] |  |  | 17.1 |
| CCOC(=O)C(CCCCN1C(=O)CCC1=O)N1CCCCC1=O (stereo unspecified) | -0.9565 |  |  |
| CCCCCCCCCOC(=O)C(CCCCN1C(=O)CCC1=O)N1CCCCC1=O (stereo unspecified) | 0.2638 | 1.81 | > 6.25 |
| CCCCCCCC/C=C\CCCCCCCC(=O)O [OLEIC ACID] |  | 1.13 |  |
| CCCCCCCCCOC(=O)C(CCCCN1C(=O)CCC1=O)N1CCOCC1 (stereo unspecified) | 0.4177 | 1.49 | > 6.25 |
| CCCCCCCCCCCCOC(=O)C(CCCCN1C(=O)CCC1=O)N1CCOCC1 (stereo unspecified) | 0.9221 | 1.92 | > 6.25 |
| CCOC(=O)C(CCCCN1C(=O)CCC1=O)N1CCOCC1 (stereo unspecified) | -0.7951 |  |  |
| CCCCCCCCCCOC(=O)C(CCCCN1C(=O)CCC1=O)N1CCCCC1=O (stereo unspecified) | 0.4285 | 1.63 | > 6.25 |
| CCCCCCOC(=O)C(CCCCN1C(=O)CCC1=O)N1CCOCC1 (stereo unspecified) | -0.0736 | 2.11 | > 6.25 |
| CCCCCCCOC(=O)C(CCCCN1C(=O)CCC1=O)N1CCOCC1 (stereo unspecified) | 0.0934 | 1.26 | > 6.25 |
